D1 allo mod: D1 CRE-luciferase signal change, two-sided – cell-based, HEK293 D1, dopamine EC30, D1 allosteric modulator project, primary screen | 5.9% of 58,000 active | dopamine EC30 potentiation; actives deviate in either direction | B-score at 10 µM;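 active = luminescence count or its row- and column-corrected plate score outside the 99.7% band of the plate's sample wells, on either side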
tolC growth inh: growth inhibitors of E. coli tolC mutant, primary screen, strain BW25113 ΔtolC::kan, 384-well. OD615. growth inhibition, % at 10 µM (by protocol). 2.2% of 65,000 active. AID 573, 2007;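 active = growth inhibition at or above a cutoff equal to the mean over every tested compound plus 3 SD, cut at about 60% in these data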;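 also: growth measured after 20 h incubation at 37 °C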
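Doses: one dose of 10 µM final / Material: E. coli BW25113 ΔtolC::kan, tolC deletion mutant strain / Buffer or medium: LB with kanamycin 50 µg/mL / Evaluation: percent growth inhibition / Detection: optical density read at 615 nm / Incubation: 37 °C, 20 h exposure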
PostGolgi ctrl: growth inhibition of yeast control strain, primary screen, counter-screen for post-Golgi transport modulator project. 5% of 98,000 active. inhibition, % at 10 µM. efflux-deficient yeast background strain, growth absorbance A615, 16 h
E coli WT exp: growth inhibitors of wild-type E. coli, primary screen, strain BW25113, expanded library, OD600. AID 710, 2007. OD600 absorbance. 0.15% of 98,000 active. growth inhibition, % at 100 µM;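 active = growth inhibition above about 50% at one test dose, limit read from the data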;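 also: growth measured after 20 h incubation at 37 °C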
PostGolgi yeast: phenotypic screen on post-Golgi transport, primary screen; post-Golgi transport phenotypic cell assay; inhibition, % at 10 µM; 0.9% of 98,000 active;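 also: yeast cells grown in 1536-well plates; yeast grown about 18 h at 30C before absorbance read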
hDAT+cocaine: changed hDAT dopamine uptake under cocaine IC80, either direction, primary screen, cocaine antagonist project, cell-based, LLC-PK1 hDAT, [14C]-dopamine uptake, MLSMR. Sodium-dependent dopamine transporter (Homo sapiens), Q01959. LLC-PK1 hDAT cells, [14C]-dopamine uptake with cocaine IC80; actives deviate in either direction. B-score at 10 µM. 1.3% of 110,000 active;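 active = Z score or B-score, a plate-position-corrected score, falls beyond the plate's 99.7% confidence bounds, in either direction; inactive = both scores lie inside the 99.7% bounds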;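 also: scored against the spread of the other compound wells on the same plate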
Target sequence (Q01959 whole entry, looked up): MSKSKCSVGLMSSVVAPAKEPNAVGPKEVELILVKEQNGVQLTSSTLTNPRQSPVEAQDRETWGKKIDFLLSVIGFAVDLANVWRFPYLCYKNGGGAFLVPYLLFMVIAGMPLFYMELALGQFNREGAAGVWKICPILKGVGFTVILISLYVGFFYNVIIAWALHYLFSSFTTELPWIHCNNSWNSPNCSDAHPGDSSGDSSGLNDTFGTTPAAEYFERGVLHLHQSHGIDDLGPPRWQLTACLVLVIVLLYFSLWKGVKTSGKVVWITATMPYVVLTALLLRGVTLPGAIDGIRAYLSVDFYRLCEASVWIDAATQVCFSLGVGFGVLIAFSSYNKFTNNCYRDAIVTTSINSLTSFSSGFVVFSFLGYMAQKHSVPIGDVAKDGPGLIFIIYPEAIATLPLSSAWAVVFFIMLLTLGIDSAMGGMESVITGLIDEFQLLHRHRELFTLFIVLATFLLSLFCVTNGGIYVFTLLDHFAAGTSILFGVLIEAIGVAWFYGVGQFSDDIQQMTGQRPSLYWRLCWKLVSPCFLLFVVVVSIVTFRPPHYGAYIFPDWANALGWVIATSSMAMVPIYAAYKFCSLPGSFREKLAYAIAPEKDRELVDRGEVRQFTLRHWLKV
The depositor's hits bear a star; · = not tested or not shown. Most compounds without a hit are left out; they make up all but 9.3% or so of the library. Rule as the data show it, unless noted: active = inhibition above about 30%; inactive = the rest.

SMILES	D1 allo mod	tolC growth inh	PostGolgi ctrl	E coli WT exp	PostGolgi yeast	hDAT+cocaine
CCOC(=O)C1CCN(CC(O)COc2ccc(C(C)(C)CC)cc2)CC1 (configuration not stated)	·	36	79*	21	87*	-0.96
COc1nc(N2CCCCCC2)nc(N2CCCCCC2)n1	0.018	42	32*	2	23	-0.22
Cc1cc2c(cc1C)CSC(c1ccccc1O)SC2	·	·	31*	0	1	0.7
COc1ccc(-c2c(C)nn(-c3ccccc3)c2N)cc1	·	·	38*	5	1	0.74
Cc1nn2c([nH]c(=O)c3ccccc32)c1C=O	·	·	5	5	-2	-0.15
O=C(NCc1ccccc1F)C1CCCN(C(=O)NC2CCCCC2)C1 (configuration not stated)	-0.027	6	9	4	21	0.35
CCOC(=O)c1[nH]c2ccc(F)cc2c1NC(=O)c1cc(OC)c(OC)c(OC)c1	0.48	3	30*	3	-10	-0.27
Cc1ccc(OCc2nc(C#N)c(NCc3ccc4c(c3)OCO4)o2)cc1	0.71	81*	31*	-11	1	-0.29
C=CCn1c2ccccc2c2nnc(SCC(=O)Nc3cc(C)on3)nc21	·	·	-4	0	-5	-0.44
C=CCn1c(N)c(C(=O)NCC2CCCO2)sc1=S (configuration not stated)	0.081	-15	32*	3	-3	0.075
Cc1cccc(Nc2nc(N3CCCC3)nc(N3CCCC3)n2)c1	·	·	38*	-1	2	-0.81
COc1cc(OC)cc(-n2nnnc2SCC(=O)N2CCCc3ccccc32)c1	0.25	84*	8	-10	-7	0.35
CCSc1ccccc1C(=O)NCc1ccc2c(c1)OCO2	·	12	7	0	-1	-0.27
CC1(c2ccc(Cl)cc2)NC(=O)N(CC(=O)NC(=O)NCc2ccco2)C1=O (configuration not stated)	0.52	11	3	1	18	0.81
O=C(/C=C/Nc1ccccc1Br)c1ccccn1	-8.1*	-4	-6	1	9	0.012
CC#CCCCC(=O)Nc1ccccc1C(=O)O	-0.011	4	0	-10	-18	0.22
O=C1N=C(N2CCN(c3cccc4ccccc34)CC2)S/C1=C/c1cccs1	·	·	37*	-8	-5	0.83
Clc1ccc(OCc2nnc(-c3ccccc3Br)o2)c(Cl)c1	-0.3	10	7	-7	-7	-0.43
Cc1cc(NC(=O)COc2cccc(Oc3ccccc3)c2)no1	-0.16	-7	31*	-3	5	-0.69
O=C(Nc1nc(COc2ccccc2)cs1)C12CC3CC(CC(C3)C1)C2	·	·	37*	-8	1	-2.1
CCOC(=O)c1c(NC(=O)Cc2cccs2)sc(C(=O)NC2CCCC2)c1C	·	·	-3	3	0	-1.5
COC(=O)c1[nH]c2ccc(Cl)cc2c1NC(=O)CN1CCc2cc(OC)c(OC)cc2C1	-0.012	33	31*	-7	4	2.4
O=C(Nc1c(C(=O)Nc2cccc3ccccc23)cnn1-c1ccccc1)c1ccco1	·	·	·	·	·	1.2
Cn1cc(SCC(=O)Nc2nc3ccccc3s2)c2ccccc21	·	62*	64*	-23	0	-0.8
CC(NC(=O)Nc1cccc([N+](=O)[O-])c1)(C(F)(F)F)C(F)(F)F	·	·	12	35	2	-3*
COc1ccc(CCNC(=O)COc2ccc(S(=O)(=O)N3CCOCC3)cc2)cc1	0.65	-10	-3	3	-4	2.4*
O=C(NCC1CC1)c1cc(-c2ccccc2)nn1CC1CC(c2cccnc2)=NO1 (configuration not stated)	·	·	·	·	·	0.33
COc1cc2c(cc1O)CCN(C(=O)c1ccco1)C2C (configuration not stated)	·	·	4	2	3	-1.4
